# Entries after “also recorded” stand apart in the source; their conditions may differ.
# Experiments:
# [1] = test system: human genome (ENCODE array); test: ChIP-chip, ENCODE tiled arrays; assay type: cell-based; conditions: doxorubicin treatment
# Method in brief: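 ChIP DNA from human cells expressing wild-type or ΔPHD2 JADE1L, with or without doxorubicin, was amplified, labelled and hybridised to […] human ENCODE tiled arrays. Analysis followed the array maker's standard protocol. Significant binding peaks were counted by position on the gene body, or by distance from TSS/TES when outside coding regions.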
# set1 chromatin = test: HAT assay on set1; assay type: biochemical, yeast; conditions: chromatin 500 ng, lacking H3K4me
# Method in brief: (§1)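 For acetyltransferase reactions, wild-type or mutant JADE1 complexes were immunopurified from co-transfected cells. They were incubated with 500 ng of native chromatin purified from yeast cells. Assays otherwise followed an earlier published protocol.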
# endogenous chromatin = test: In vivo association with endogenous chromatin; assay type: cell-based
# Method in brief: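 Tagged JADE1L or JADE1S complexes, wild-type or mutant, were immunopurified from co-transfected human cells. Co-purifying endogenous core histones and complex subunits were resolved by gel staining. Western blots with specific antibodies, including for H3K36me3, followed.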
# [2] = test system: native wild type chromatin; test: HAT assay on wild type yeast native chromatin; assay type: biochemical; conditions: chromatin 500 ng, fluorography
# Method in brief: as §1
# human native chromatin = test: Chromatin pull-down, human native chromatin; assay type: binding
# Method in brief: (§2)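 Immunopurified JADE1L or JADE1S complexes from co-transfected cells, normalised by gel, were incubated with purified native chromatin. Chromatin came from yeast (wild type or set1, lacking H3K4me) or from human cells.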
# native chromatin = test: Chromatin pull-down, yeast wild type native chromatin; assay type: binding; conditions: H3-tail dependent, western blot
# Method in brief: as §2
JADE1L binding at menin gene [1],binding to yeast native chromatin (native chromatin),Molecule,HAT activity on set1 yeast chromatin (set1 chromatin),"co-purification of core histones (endogenous chromatin; immunopurified complexes, gel staining)","level of H3K36me3-containing chromatin bound in vivo (endogenous chromatin; western blot, relative to JADE1L)",HAT activity on wild type yeast chromatin [2],binding to H3K36me3-containing human chromatin in vitro (human native chromatin)
seems to be induced,,COc1cccc2c1C(=O)c1c(O)c3c(c(O)c1C2=O)C[C@@](O)(C(=O)CO)C[C@@H]3O[C@H]1C[C@H](N)[C@H](O)[C@H](C)O1 [doxorubicin],,,,,
,efficiently pulled down yeast chromatin,JADE1S: natural smaller 509 amino acid-protein produced by an abundant mRNA splice variant; dimeric complex with HBO1 (protein) MKRGRLPSSSEDSDDNGSLSTTWSQNSRSQHRRSSCSRHEDRKPSEVFRTDLITAMKLHDSYQLNPDEYYVLADPWRQEWEKGVQVPVSPGTIPQPVARVVSEEKSLMFIRPKKYIVSSGSEPPELGYVDIRTLADSVCRYDLNDMDAAWLELTNEEFKEMGMPELDEYTMERVLEEFEQRCYDNMNHAIETEEGLGIEYDEDVVCDVCQSPDGEDGNEMVFCDKCNICVHQACYGILKVPEGSWLCRTCALGVQPKCLLCPKKGGAMKPTRSGTKWVHVSCALWIPEVSIGSPEKMEPITKVSHIPSSRWALVCSLCNEKFGASIQCSVKNCRTAFHVTCAFDRGLEMKTILAENDEVKFKSYCPKHSSHRKPEESLGKGAAQENGAPECSPRNPLEPFASLEQNREEAHRVSVRKQKLQQLEDEFYTFVNLLDVARALRLPEEVVDFLYQYWKLKRKVNFNKPLITPKKDEEDNLAKREQDVLFRRLQLFTHLRQDLERVMIDTDTL,highly active; also recorded: equivalent acetyltransferase activity,a full set of core histones co-purified,much higher; also recorded: significantly more H3K36me3 signal,much less active than the JADE1L complex,can bind H3K36me3-containing chromatin in vitro

# Reference: article PMC2677731 (Molecular cell, 2009)
